Experimental data published in ChEMBL document CHEMBL1124192, “Cyclopentenylcytosine. A carbocyclic nucleoside with antitumor and antiviral properties” (J Med Chem, 1988).
Converted amounts (≈) assume the structure as drawn. “And” between values parts separate entries of the source, which are not always exact repeats. Equal entries are not always repeated.

Experiments:
P388 [1] = assay: Compound was tested for antitumor activity against P388 leukemia in mouse at dose 1.5 mg/kg administered intraperitoneally in experiment 2; assay type: functional; details: P388, ip, route intraperitoneal
Summary of the method: (§1)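 Mice bearing L1210, L1210/ara-C, P388 or P388/ara-C leukaemia. Tumour implanted at the site each line names: ip, sc or ic. Drug given ip in physiologic saline on a QD1-9 schedule, at several dose levels per experiment. Life-span runs ended on day 30. Read-out is median % increase in life span versus tumoured untreated controls, with long-term survivors included.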

Punta Toro virus [2] = assay: Tested for inhibition of virus-induced cytopathogenic effect and cytotoxicity of compound against Punta toro virus with adames strain in vero cell; assay type: functional
Human alphaherpesvirus 3 [3] = assay: Compound was tested for antiviral activity against Varicella-Zoster from human diploid foreskin cells in mono layer culture at 320 ug/ml; assay type: functional
Summary of the method: (§2)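 VZV isolate DM625 on Huf cells (human diploid foreskin monolayers). Inoculum was left on after 1 h adsorption at 37 °C. Drug overlay in MEM + 2% FBS without agarose, refed with fresh drug at 72 h, in 2% CO2. Cells fixed in 10% formalin and stained with methylene blue; plaques counted day 6. % plaque reduction versus untreated virus controls, triplicates.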

Vero [4] = assay: Cytotoxicity of compound was determined by reduction in number of viable vero monolayer cells after treatment with 1 ug/mL for 4 days; assay type: functional, Chlorocebus sabaeus
Summary of the method: (§3)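 Vero monolayers in duplicate cultures, exposed to each drug concentration in medium at 37 °C in a CO2 incubator for 4 days. Viable cells counted by trypan blue exclusion, and % reduction calculated against untreated control cultures.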

Vero [5] = assay: Cytotoxicity of compound was determined by reduction in number of viable vero monolayer cells after treatment with 0.1 ug/mL for 4 days; assay type: functional, Chlorocebus sabaeus; summary of the method: as §3
M5076 = assay: Compound was tested for antitumor activity against M5076 leukemia in mouse at dose 0.5 mg/kg administered intraperitoneally in experiment 1; assay type: functional; details: M5076, ip, route intraperitoneal
Summary of the method: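 Mice bearing M5076 tumour. Drug given ip in physiologic saline, daily on days 1-13, at several dose levels. Experiment ended on day 30. Read-out is median % increase in life span versus untreated tumoured controls, with long-term survivors included.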

L1210 [6] = assay: Compound was tested for antitumor activity against L1210 leukemia in mouse at dose 1 mg/kg administered intraperitoneally in experiment 2; assay type: functional; details: L1210, ip, route intraperitoneal; summary of the method: as §1
L1210 [7] = assay: Number of 60-day survivors out of 10 tested at dose 2.25 mg/kg administered intraperitoneally; assay type: functional, Mus musculus; details: route intraperitoneal
L1210 [8] = assay: Compound was tested for antitumor activity against L1210 leukemia in mouse at dose 1 mg/kg administered intraperitoneally in experiment 1; assay type: functional; details: L1210, ip, route intraperitoneal; summary of the method: as §1
[9] = Ratio of minimum drug concentration to ID50 of the compound ([…] strain); assay type: ADME; details: read-out: Therapeutic index
Yellow fever virus = assay: Inhibitory dose of compound required to inhibit cytopathogenic effects of yellow fever virus with asibi strain in vero cells; assay type: functional; details: read-out: ID50 (the source's name)
Vero [10] = assay: Cytotoxicity of compound was determined by reduction in number of viable vero monolayer cells after treatment with 10 ug/mL for 4 days; assay type: functional, Chlorocebus sabaeus; summary of the method: as §3
[11] = system: Japanese encephalitis virus; assay: Inhibitory dose of compound required to inhibit cytopathogenic effects of Japanese encephalitis virus with […] strain in vero cells; assay type: functional; details: read-out: ID50 (the source's name)
Vero [12] = assay: Cytotoxicity of compound was determined by reduction in number of viable vero monolayer cells after treatment with 320 ug/mL for 4 days; assay type: functional, Chlorocebus sabaeus; summary of the method: as §3
Cytomegalovirus [13] = assay: Log value for antiviral activity against Cytomegalovirus (AD169) from MRC5 diploid human embryonic lung cells at 10 ug/mL; assay type: functional
Summary of the method: (§4)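 CMV AD169 yield reduction in MRC5 cells. Subconfluent monolayers infected at MOI 0.2 PFU/cell for 1.5 h at 37 °C, rinsed, then fed drug in MEM + 2% FBS, in duplicate. Drug refed on day 3, cultures harvested on day 6 by freeze-thaw and pooled. Yield titrated by plaque assay under 0.25% agarose overlay for 5–6 days, then formalin-fixed and methylene blue-stained for plaque counts.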

[14] = system: unidentified influenza virus; assay: Inhibitory dose of compound required to inhibit cytopathogenic effects of influenza virus with A2/Aichi/2/68 strain in MDCK cells; assay type: functional; details: read-out: ID50 (the source's name)
L1210 [15] = assay: Compound was tested for antitumor activity against L1210 leukemia in mouse at dose 1 mg/kg administered subcutaneously in experiment 2; assay type: functional; details: L1210, sc, route subcutaneous; summary of the method: as §1
Mus musculus [16] = assay: Compound was tested for antitumor activity against human MX-1 mammary tumor xenografts in athymic mice at dose 1.5 mg/kg administered subrenal capsule in experiment 1; assay type: functional
[17] = Ratio of minimum drug concentration to ID50 of the compound (Adames strain); assay type: ADME; details: read-out: Therapeutic index
Vero [18] = assay: Cytotoxicity of compound was determined by reduction in number of viable vero monolayer cells after treatment with 0.01 ug/mL for 4 days; assay type: functional, Chlorocebus sabaeus; summary of the method: as §3
L1210 [19] = assay: (§5) Log cell kill at the end of treatment at dose 1 mg/kg administered intraperitoneally; assay type: functional, Mus musculus; details: route intraperitoneal
P388 [20] = assay: as §5; assay type: functional, Mus musculus; details: route intraperitoneal
L1210 [21] = assay: Compound was tested for antitumor activity against L1210 leukemia in mouse at dose 2.25 mg/kg administered intraperitoneally in experiment 2; assay type: functional; details: L1210, ip, route intraperitoneal; summary of the method: as §1
Vero [22] = assay: Cytotoxicity of compound was determined by reduction in number of viable vero monolayer cells after treatment with 100 ug/mL for 4 days; assay type: functional, Chlorocebus sabaeus; summary of the method: as §3
Human alphaherpesvirus 3 [23] = assay: Compound was tested for antiviral activity against Varicella-Zoster from human diploid foreskin cells in mono layer culture at 0.01 ug/ml; assay type: functional; summary of the method: as §2
P388 [24] = assay: Compound was tested for antitumor activity against P388 leukemia in mouse at dose 1 mg/kg administered intraperitoneally in experiment 1; assay type: functional; details: P388, ip, route intraperitoneal; summary of the method: as §1
Mus musculus [25] = assay: Compound was tested for antitumor activity against human A549 lung tumor xenografts in athymic mice at dose 1.5 mg/kg administered subrenal capsule in experiment 1; assay type: functional
[26] = system: unidentified influenza virus; assay: Tested for inhibition of virus-induced cytopathogenic effect and cytotoxicity of compound against influenza virus with A2/Aichi/2/68 strain in MDCK cell; assay type: functional
L1210 [27] = assay: Compound was tested for antitumor activity against L1210 leukemia in mouse at dose 2.25 mg/kg administered intraperitoneally in experiment 1; assay type: functional; details: L1210, ip, route intraperitoneal; summary of the method: as §1
L1210 [28] = assay: Median percent increase in life span of tumored, treated mice relative to tumored, untreated controls after intraperitoneal dose 1 mg/kg daily (1-9 days); assay type: functional; details: Mus musculus, L1210, ip
L1210 [29] = assay: Number of 60-day survivors out of 10 tested at dose 1 mg/kg administered intraperitoneally; assay type: functional, Mus musculus; details: route intraperitoneal
Punta Toro virus [30] = assay: Inhibitory dose of compound required to inhibit cytopathogenic effects of Punta toro virus with adames strain in vero cells; assay type: functional; details: read-out: ID50 (the source's name)
L1210 [31] = assay: Median percent increase in life span of tumored, treated mice relative to tumored, untreated controls after intraperitoneal dose 0.5 mg/kg daily(for every 3 hr); assay type: functional; details: Mus musculus, L1210, ip
Cytomegalovirus [32] = assay: Log value for antiviral activity against Cytomegalovirus (AD169) from MRC5 diploid human embryonic lung cells at 0.1 ug/mL; assay type: functional; summary of the method: as §4

Nc1ccn([C@@H]2C=C(CO)[C@@H](O)[C@H]2O)c(=O)n1
ILS at 1.5 mg/kg (P388 [1]): 69%
Virus rating (Punta Toro virus [2]): 1.5
Plaque reduction (Human alphaherpesvirus 3 [3]): 36%
Reduction (Vero [4]): 61%
Reduction (Vero [5]): 50%
ILS at 0.5 mg/kg (M5076): 5%
ILS at 1 mg/kg (L1210 [6]): 201%
No. of survivors (L1210 [7]): 6
ILS at 1 mg/kg (L1210 [8]): 212%
selectivity ratio [9]: 3.1
IC50 (Yellow fever virus): 5.05 µg/mL (≈ 21.1 µM)
Reduction (Vero [10]): 64%
IC50 [11]: 0.1 µg/mL (≈ 0.418 µM)
Reduction (Vero [12]): 67%
Reduction in virus yield (Cytomegalovirus [13]): 1.9 pfu/ml
IC50 [14]: 18.2 µg/mL (≈ 76.1 µM)
ILS at 1 mg/kg (L1210 [15]): 83%
ILS at 1.5 mg/kg (Mus musculus [16]): 100%
selectivity ratio [17]: 0.3
Reduction (Vero [18]): 0%
LCK (L1210 [19]): >6 and >5.8
LCK (P388 [20]): 0.9
ILS at 2.25 mg/kg (L1210 [21]): 57%
Reduction (Vero [22]): 66%
Plaque reduction (Human alphaherpesvirus 3 [23]): 0%
ILS at 1 mg/kg (P388 [24]): 88%
ILS at 1.5 mg/kg (Mus musculus [25]): -59%
Virus rating [26]: 2.4
ILS at 2.25 mg/kg (L1210 [27]): 125%
ILS at 1 mg/kg (L1210 [28]): 124%
No. of survivors (L1210 [29]): 6
IC50 (Punta Toro virus [30]): 1.01 µg/mL (≈ 4.22 µM)
ILS at 0.5 mg/kg (L1210 [31]): 116%
Reduction in virus yield (Cytomegalovirus [32]): 0.8 pfu/ml
